The subject of series [1] is Rattus norvegicus. Description: Percentage Inhibition of galactitol accumulation in the sciatic nerve of rats fed with the dose of 25.6 mg/kg/day. It is filed as functional. A digest of the protocol:
(§1)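 Male Sprague-Dawley rats (70-90 g), six per group, fed 20% galactose chow with compound in the diet for 4 days; glucose-fed controls. After a 3-h fast, lens or sciatic nerve galactitol was measured as nmol/mg wet weight. Percent inhibition vs galactose-fed controls, mean ± SEM; ANOVA with Dunnett's test.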

Series [2] addresses Aldo-keto reductase family 1 member B1 (Bos taurus, UniProt P16116). The series can be described thus: In vitro inhibition of aldose reductase activity in a partially purified bovine lens preparation.
The subject of series [3] is Rattus norvegicus. The series can be described thus: Percentage Inhibition of galactitol accumulation in the sciatic nerve of rats fed with the dose of 1.1 mg/kg/day. Type of series: functional. A digest of the protocol:
as §1

The test system of series [4] is Rattus norvegicus. Description: Percentage Inhibition of galactitol accumulation in the sciatic nerve of rats fed with the dose of 3.0 mg/kg/day. It is filed as functional. A digest of the protocol:
as §1

The nature of series [5]: Log P value by using Octanol / pH 7.4 buffer. Type of series: physicochemical. An outline of the steps:
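Partition measured between octanol and pH 7.4 buffer.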

The test system of series [6] is Rattus norvegicus. The series can be described thus: Percentage Inhibition of galactitol accumulation in the lens of rats fed with the dose of 3.0 mg/kg/day; NS=Not significant. It is filed as functional, organism-based. To be noted: Lens of camera-type eye. An outline of the steps: as §1
Series [7] concerns Rattus norvegicus. Description: Percentage Inhibition of galactitol accumulation in the sciatic nerve of rats fed with the dose of 1.0 mg/kg/day (values are mean of six animals). It is filed as functional. A digest of the protocol:
as §1

The subject of series [8] is Rattus norvegicus. The series can be described thus: Percentage Inhibition of galactitol accumulation in the lens of rats fed with the dose of 1.0 mg/kg/day; NS=Not significant. Type of series: functional, organism-based. To be noted: Lens of camera-type eye. An outline of the steps: as §1
Series [9] concerns Rattus norvegicus. Description: Percentage Inhibition of galactitol accumulation in the lens of rats fed with the dose of 1.1 mg/kg/day. It is filed as functional. The following applies: Lens of camera-type eye. An outline of the steps: as §1
Series [10] concerns Rattus norvegicus. The series can be described thus: Percentage Inhibition of galactitol accumulation in the sciatic nerve of rats fed with the dose of 1.1 mg/kg/day (values are mean of six animals). Type of series: functional. An outline of the steps:
as §1

Series [11] has as its system Rattus norvegicus. Description: Percentage Inhibition of galactitol accumulation in the sciatic nerve of rats fed with the dose of 0.5 mg/kg/day. It is filed as functional. An outline of the steps: as §1
In series [12] the test system is Rattus norvegicus. The series can be described thus: Percentage Inhibition of galactitol accumulation in the lens of rats fed with the dose of 1.0 mg/kg/day. Type of series: functional. The following applies: Lens of camera-type eye. An outline of the steps: as §1
Series [13] concerns the target Aldo-keto reductase family 1 member B1 (Bos taurus) (UniProt P16116). Description: Inhibition of aldose reductase activity in a partially purified bovine lens preparation at 10e-7 M. An outline of the steps:
(§2)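 Partially purified bovine lens aldose reductase (ammonium sulfate fractionation). NADPH oxidation read at 340 nm, 37 °C, in 30 mM sodium phosphate pH 6.2, 0.2 M LiSO4, […], 1% DMSO. Enzyme was preincubated with inhibitor for 5 min, then the reaction was started with 5 mM DL-glyceraldehyde. Duplicates; IC50 from linear regression of log concentration vs percent inhibition.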

Series [14] deals with Rattus norvegicus. Description: Percentage Inhibition of galactitol accumulation in the lens of rats fed with the dose of 3.0 mg/kg/day. To be noted: Lens of camera-type eye. It is filed as functional. An outline of the steps: as §1
For series [15], the target named is Aldo-keto reductase family 1 member B1 (Bos taurus) (UniProt P16116). Description: Inhibition of aldose reductase activity in a partially purified bovine lens preparation at 4*10e-8 M. A digest of the protocol: as §2
The subject of series [16] is Rattus norvegicus. The series can be described thus: Percentage Inhibition of galactitol accumulation in the sciatic nerve of rats fed with the dose of 3.0 mg/kg/day (values are mean of six animals). Type of series: functional. An outline of the steps: as §1
Series [17] relates to Rattus norvegicus. Description: Percentage Inhibition of galactitol accumulation in the sciatic nerve of rats fed with the dose of 1.0 mg/kg/day. It is filed as functional. A digest of the protocol: as §1

The values that follow come from ChEMBL document CHEMBL1127561, “Novel spirosuccinimide aldose reductase inhibitors derived from isoquinoline-1,3-diones: 2-[(4-bromo-2-fluorophenyl)methyl]-6- fluorospiro[isoquinoline-4(1H),3'-pyrrolidine]-1,2',3,5'(2H)-tetrone and congeners. 1” (J Med Chem, 1994).

The source made the active and inactive calls. The rule behind the calls is not given here.

Molecule `COc1ccc2c(c1)C(=O)N(Cc1ccc(Br)cc1F)C(=O)C21CC(=O)NC1=O` (stereo unspecified) registered an inhibition in vivo at 25.6 mg/kg/day in the series with Rattus norvegicus [1] of 88%. For the same molecule, half-maximal inhibition in [2] (IC50) required 37 nM.

In the case of `O=C1CC2(C(=O)N1)C(=O)N(Cc1ccc(Cl)c(Cl)c1)C(=O)c1ccccc12` (stereo unspecified), the inhibition in vivo at 1.1 mg/kg/day with Rattus norvegicus [3] is 64%. The same molecule came in with an inhibition in vivo at 3 mg/kg/day in the series with Rattus norvegicus [4] of 76%. Also, the logD in series [5] worked out at 3.09. Moreover, the inhibition entry in the series with Rattus norvegicus [6] and in the series with Rattus norvegicus [8] was “inactive” throughout. This molecule also returned an inhibition in vivo at 1 mg/kg/day in the series on Rattus norvegicus [7] of 64%. Moreover, the IC50 in series [2] worked out at 22 nM.

Regarding `O=C1CC2(C(=O)N1)C(=O)N(Cc1nc3cc(C(F)(F)F)ccc3s1)C(=O)c1ccccc12` (stereo unspecified), the inhibition in vivo at 1.1 mg/kg/day in the series with Rattus norvegicus [9] was found to be 22%; with Rattus norvegicus [10], 100%. The molecule also yielded a logD in [5] of 3.17. The same molecule displayed an IC50 in [2] of 22 nM. This molecule also yielded an inhibition in vivo at 0.5 mg/kg/day in the series on Rattus norvegicus [11] of 49%.

Regarding `CN1C(=O)c2ccccc2C2(CC(=O)NC2=O)C1=O` (stereo unspecified), the values for the inhibition in vivo at 1 mg/kg/day in the series on Rattus norvegicus [12] and in the series on Rattus norvegicus [17] were 15% and 37%, respectively. Further, the values for the inhibition in series [13] and in series [15] were 63% and 38%, respectively. The inhibition in vivo at 3 mg/kg/day was 43% with Rattus norvegicus [14] and 66% with Rattus norvegicus [16]. This molecule yielded a logD in [5] of 0.24.
